Data published in ChEMBL document CHEMBL5046302, “Identification and Evaluation of Brominated Carbazoles as a Novel Antibiotic Adjuvant Scaffold in MRSA” (2022).
Activity calls are given as the source filed them. The calls are words filed in the database; no cut-off is given here.

Tests used:
Type in all cases: functional
Staphylococcus aureus [1] = assay: Potentiation of ampicillin induced antibacterial activity against methicillin-resistant Staphylococcus aureus USA300 assessed as fold change in ampicillin MIC at 25 uM after 18 hrs by CLSI protocol based broth microdilution assay
Staphylococcus aureus [2] = assay: Potentiation of oxacillin induced antibacterial activity against methicillin-resistant Staphylococcus aureus ATCC 43300 assessed as fold change in oxacillin MIC at 25 uM after 18 hrs by CLSI protocol based broth microdilution assay
Staphylococcus aureus [3] = assay: Potentiation of methicillin induced antibacterial activity against methicillin-resistant Staphylococcus aureus ATCC 43300 assessed as fold change in methicillin MIC at 25 uM after 18 hrs by CLSI protocol based broth microdilution assay
Staphylococcus aureus [4] = assay: Potentiation of ceftazidime induced antibacterial activity against methicillin-resistant Staphylococcus aureus ATCC 43300 assessed as fold change in ceftazidime MIC at 25 uM after 18 hrs by CLSI protocol based broth microdilution assay
Staphylococcus aureus [5] = assay: Potentiation of ampicillin induced antibacterial activity against methicillin-resistant Staphylococcus aureus USA100 assessed as fold change in ampicillin MIC at 25 uM after 18 hrs by CLSI protocol based broth microdilution assay
Staphylococcus aureus [6] = assay: Potentiation of cefoxitin induced antibacterial activity against methicillin-resistant Staphylococcus aureus USA100 assessed as fold change in cefoxitin MIC at 25 uM after 18 hrs by CLSI protocol based broth microdilution assay
Staphylococcus aureus [7] = assay: Potentiation of ceftazidime induced antibacterial activity against methicillin-resistant Staphylococcus aureus COL assessed as fold change in ceftazidime MIC at 25 uM after 18 hrs by CLSI protocol based broth microdilution assay
Staphylococcus aureus [8] = assay: Potentiation of oxacillin induced antibacterial activity against methicillin-resistant Staphylococcus aureus assessed as fold decrease in blaI gene expression at 25 uM by RT-qPCR analysis
Procedure, shortened: (§1)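 Fold dampening is the relative mRNA level of the gene, normalised to 16S rRNA, in oxacillin-treated cells divided by that in cells cotreated with oxacillin plus carbazole. Carbazole was used at 25 or 50 μM, as given in each line.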

Staphylococcus aureus [9] = assay: Potentiation of ampicillin induced antibacterial activity against methicillin-resistant Staphylococcus aureus ATCC 43300 assessed as ampicillin MIC at 25 uM after 18 hrs by CLSI protocol based broth microdilution assay
Staphylococcus aureus [10] = assay: Potentiation of cefoxitin induced antibacterial activity against methicillin-resistant Staphylococcus aureus ATCC 43300 assessed as cefoxitin MIC at 25 uM after 18 hrs by CLSI protocol based broth microdilution assay
Staphylococcus aureus [11] = assay: Potentiation of ceftazidime induced antibacterial activity against methicillin-resistant Staphylococcus aureus USA300 assessed as ceftazidime MIC at 25 uM after 18 hrs by CLSI protocol based broth microdilution assay
Staphylococcus aureus [12] = assay: Potentiation of ceftazidime induced antibacterial activity against methicillin-resistant Staphylococcus aureus COL assessed as ceftazidime MIC at 25 uM after 18 hrs by CLSI protocol based broth microdilution assay
Staphylococcus aureus [13] = assay: Potentiation of oxacillin induced antibacterial activity against methicillin-resistant Staphylococcus aureus USA300 assessed as fold change in oxacillin MIC at 25 uM after 18 hrs by CLSI protocol based broth microdilution assay
Staphylococcus aureus [14] = assay: Potentiation of oxacillin induced antibacterial activity against methicillin-resistant Staphylococcus aureus USA100 assessed as oxacillin MIC at 25 uM after 18 hrs by CLSI protocol based broth microdilution assay
Staphylococcus aureus [15] = assay: Potentiation of oxacillin induced antibacterial activity against methicillin-resistant Staphylococcus aureus USA300 harboring stk1 deletion mutant assessed as oxacillin MIC at 25 uM after 18 hrs by CLSI protocol based broth microdilution assay
Staphylococcus aureus [16] = assay: (§2) Potentiation of oxacillin induced antibacterial activity against methicillin-resistant Staphylococcus aureus USA300 harboring stk1 deletion mutant assessed as fold change in oxacillin MIC at 25 uM after 18 hrs by CLSI protocol based broth microdilution assay
Staphylococcus aureus [17] = assay: as §2, with “mutant co-transfected with a plasmid bearing stk1” for “mutant”
Staphylococcus aureus [18] = assay: Upregulation of blaZ gene expression in methicillin-resistant Staphylococcus aureus USA100 at 25 uM by RT-PCR method
Staphylococcus aureus [19] = assay: Upregulation of mecA gene expression in methicillin-resistant Staphylococcus aureus ATCC 43300 at 25 uM by RT-PCR method
Staphylococcus aureus [20] = assay: Potentiation of oxacillin induced antibacterial activity against methicillin-resistant Staphylococcus aureus ATCC 43300 assessed as fold change in oxacillin MIC at 50 uM after 18 hrs by CLSI protocol based broth microdilution assay
Staphylococcus aureus [21] = assay: Potentiation of oxacillin induced antibacterial activity against methicillin-resistant Staphylococcus aureus USA 100 assessed as fold change in oxacillin MIC at 50 uM after 18 hrs by CLSI protocol based broth microdilution assay
Staphylococcus aureus [22] = assay: Potentiation of ceftazidime induced antibacterial activity against methicillin-resistant Staphylococcus aureus ATCC 43300 assessed as ceftazidime MIC at 50 uM after 18 hrs by CLSI protocol based broth microdilution assay
Staphylococcus aureus [23] = assay: Potentiation of ampicillin induced antibacterial activity against methicillin-resistant Staphylococcus aureus USA100 assessed as ampicillin MIC at 50 uM after 18 hrs by CLSI protocol based broth microdilution assay
Staphylococcus aureus [24] = assay: Potentiation of methicillin induced antibacterial activity against methicillin-resistant Staphylococcus aureus USA100 assessed as methicillin MIC at 50 uM after 18 hrs by CLSI protocol based broth microdilution assay
Staphylococcus aureus [25] = assay: Potentiation of ceftazidime induced antibacterial activity against methicillin-resistant Staphylococcus aureus USA300 assessed as ceftazidime MIC at 50 uM after 18 hrs by CLSI protocol based broth microdilution assay
Staphylococcus aureus [26] = assay: Potentiation of cefoxitin induced antibacterial activity against methicillin-resistant Staphylococcus aureus USA300 assessed as fold change in cefoxitin MIC at 50 uM after 18 hrs by CLSI protocol based broth microdilution assay
Staphylococcus aureus [27] = assay: Potentiation of ampicillin induced antibacterial activity against methicillin-resistant Staphylococcus aureus COL assessed as fold change in ampicillin MIC at 50 uM after 18 hrs by CLSI protocol based broth microdilution assay
Staphylococcus aureus [28] = assay: Potentiation of cefoxitin induced antibacterial activity against methicillin-resistant Staphylococcus aureus COL assessed as fold change in cefoxitin MIC at 50 uM after 18 hrs by CLSI protocol based broth microdilution assay
Staphylococcus aureus [29] = assay: Potentiation of oxacillin induced antibacterial activity against methicillin-resistant Staphylococcus aureus COL assessed as fold change in oxacillin MIC at 50 uM after 18 hrs by CLSI protocol based broth microdilution assay
Staphylococcus aureus [30] = assay: Potentiation of oxacillin induced antibacterial activity against methicillin-resistant Staphylococcus aureus assessed as fold decrease in blaZ gene expression at 50 uM by RT-qPCR analysis; procedure, shortened: as §1
Staphylococcus aureus [31] = assay: Potentiation of oxacillin induced antibacterial activity against methicillin-resistant Staphylococcus aureus USA300 harboring stk1 deletion mutant co-transfected with a plasmid bearing stk1 assessed as oxacillin MIC at 50 uM after 18 hrs by CLSI protocol based broth microdilution assay
Procedure, shortened: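 Oxacillin MIC by broth microdilution in the USA300 Δstk1 strain complemented with plasmid-borne stk1, with stk1 expression induced. Tested with and without carbazole at 50 μM. Fold change in MIC is taken relative to oxacillin alone.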

Brc1cccc2[nH]c3ccccc3c12
fold change (FC) (Staphylococcus aureus [1]): 4 | fold change (FC) (Staphylococcus aureus [2]): 4 | fold change (FC) (Staphylococcus aureus [3]): 1 | fold change (FC) (Staphylococcus aureus [4]): 2 | fold change (FC) (Staphylococcus aureus [5]): 4 | fold change (FC) (Staphylococcus aureus [6]): 4 | fold change (FC) (Staphylococcus aureus [7]): 1 | fold change (FC) (Staphylococcus aureus [8]): 4.65 | MIC (Staphylococcus aureus [9]): 16 µg/mL | MIC (Staphylococcus aureus [10]): 16 µg/mL | MIC (Staphylococcus aureus [11]): 256 µg/mL | MIC (Staphylococcus aureus [12]): 1020 µg/mL | fold change (FC) (Staphylococcus aureus [13]): 4 | MIC (Staphylococcus aureus [14]): 16 µg/mL | MIC (Staphylococcus aureus [15]): 0.25 µg/mL | fold change (FC) (Staphylococcus aureus [16]): 1 | fold change (FC) (Staphylococcus aureus [17]): 8 | Activity (Staphylococcus aureus [18]): inactive | Activity (Staphylococcus aureus [19]): inactive

Brc1ccc2[nH]c3ccc(Br)cc3c2c1
fold change (FC) (Staphylococcus aureus [20]): 4 | fold change (FC) (Staphylococcus aureus [21]): 4 | MIC (Staphylococcus aureus [22]): 128 µg/mL | MIC (Staphylococcus aureus [23]): 32 µg/mL | MIC (Staphylococcus aureus [24]): 32 µg/mL | MIC (Staphylococcus aureus [25]): 256 µg/mL | fold change (FC) (Staphylococcus aureus [26]): 1 | fold change (FC) (Staphylococcus aureus [27]): 2 | fold change (FC) (Staphylococcus aureus [28]): 1 | fold change (FC) (Staphylococcus aureus [29]): 4

Brc1cccc2c1[nH]c1ccccc12
fold change (FC) (Staphylococcus aureus [20]): 8 | fold change (FC) (Staphylococcus aureus [21]): 512 | MIC (Staphylococcus aureus [22]): 64 µg/mL | MIC (Staphylococcus aureus [23]): 8 µg/mL | MIC (Staphylococcus aureus [24]): 8 µg/mL | MIC (Staphylococcus aureus [25]): 256 µg/mL | fold change (FC) (Staphylococcus aureus [26]): 2 | fold change (FC) (Staphylococcus aureus [27]): 2 | fold change (FC) (Staphylococcus aureus [28]): 1 | fold change (FC) (Staphylococcus aureus [30]): 3.86 | fold change (FC) (Staphylococcus aureus [29]): 1 | MIC (Staphylococcus aureus [31]): 1 µg/mL
